Experimental data: ChEMBL document CHEMBL1121464, “14-(Arylhydroxyamino)codeinones and derivatives as analgetics and antagonists” (1980)
Values joined by “and” are separate entries in the source; they are usually repeats but may differ in a detail not shown here. Equal values may be shown once. Active and inactive are the calls of the source.

Key:
Mus musculus [1] = test: Tested for antagonistic activity using Straub tail test in mice at 20 mg/kg upon subcutaneous administration; type: functional; conditions: sc
Mus musculus [2] = test: Tested for analgesic activity using writhing test in mice at 20 mg/kg upon subcutaneous administration; type: functional; conditions: sc
Mus musculus [3] = species on record: Mus musculus; test: Maximum percent analgesia using tail flick test in mice; type: functional
Method in brief: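 Young male Swiss mice (ca. 35 g) restrained in cylinders, with the tail exposed to 54 °C water. Reaction time (shorter of a pair) taken pre-dose and every 15 min to 2 h. Naive non-responders under 2.2 s excluded; 5 s cutoff. Dosed ip at 20 mg/kg in propylene glycol or water, 9–11 mice per group. […] Analgesia defined as PRT >2.6 s; the value is the peak percentage of analgesic mice at any time point.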

Mus musculus [4] = test: Tested for analgesic activity using writhing test in mice at 20 mg/kg upon subcutaneous administration; Inactive; type: functional, organism-based; design: dose 20 mg/kg
Mus musculus [5] = test: Tested for antagonistic activity using Straub tail test in mice at 20 mg/kg upon subcutaneous administration; Inactive; type: functional, organism-based; design: dose 20 mg/kg

## COc1ccc2c(c1O)C13CCN(CC4CC4)C(C2)C12C=CC(=O)C3ON2c1ccccc1 (centres undefined)
Mus musculus [1]
  ED50: > 40 mg/kg
Mus musculus [2]
  ED50: > 40 mg/kg
Mus musculus [3]
  Analgesia: 20%

## COc1ccc2c3c1OC1C(=O)C=CC4(N(O)c5ccc(F)cc5)C(C2)N(C)CCC314 (centres undefined)
Mus musculus [1]
  ED50: > 40 mg/kg
Mus musculus [2]
  ED50: 0.71 mg/kg
Mus musculus [3]
  Analgesia: 30%

## COc1ccc2c3c1OC1C(=O)C=CC4(N(O)c5ccccc5)C(C2)N(CC2CC2)CCC314 (centres undefined)
Mus musculus [1]
  ED50: ~7 mg/kg
Mus musculus [2]
  ED50: > 40 mg/kg
Mus musculus [3]
  Analgesia: 32%

## COc1ccc2c3c1OC1C(=O)CCC4(Nc5ccccc5)C(C2)N(C)CCC314 (centres undefined)
Mus musculus [1]
  ED50: > 40 mg/kg
Mus musculus [2]
  ED50: 1.04 mg/kg
Mus musculus [3]
  Analgesia: 10%

## COc1ccc2c3c1OC1C(=O)CCC4(Nc5ccccc5)C(C2)N(CC2CC2)CCC314 (centres undefined)
Mus musculus [1]
  ED50: ~10.5 mg/kg
Mus musculus [2]
  ED50: ~40 mg/kg
Mus musculus [3]
  Analgesia: 10%

## COc1ccc2c(c1O)C13CCN(C)C(C2)C12C=CC(=O)C3ON2c1ccccc1 (centres undefined)
Mus musculus [1]
  ED50: > 40 mg/kg
Mus musculus [2]
  ED50: 1.87 mg/kg
Mus musculus [3]
  Analgesia: 50%

## COc1ccc2c3c1OC1C(=O)CCC4(Nc5ccc(F)cc5)C(C2)N(CC2CC2)CCC314 (centres undefined)
Mus musculus [1]
  ED50: ~5 mg/kg
Mus musculus [2]
  ED50: ~25 mg/kg
Mus musculus [3]
  Analgesia: 32%

## COc1ccc2c3c1OC1C(=O)C=CC4(N(O)c5ccc(F)cc5)C(C2)N(CC2CC2)CCC314 (centres undefined)
Mus musculus [1]
  ED50: 12 mg/kg
Mus musculus [2]
  ED50: ~40 mg/kg
Mus musculus [3]
  Analgesia: 32%

## COc1ccc2c3c1OC1C(=O)CCC4(Nc5ccc(F)cc5)C(C2)N(C)CCC314 (centres undefined)
Mus musculus [1]
  ED50: > 40 mg/kg
Mus musculus [2]
  ED50: 0.76 mg/kg
Mus musculus [3]
  Analgesia: 10%

## COc1ccc2c3c1OC1C(=O)C=CC4(N(O)c5ccccc5)C(C2)N(C)CCC314 (centres undefined)
Mus musculus [1]
  ED50: > 20 mg/kg
Mus musculus [2]
  ED50: 1.45 mg/kg
Mus musculus [3]
  Analgesia: 20%

## COc1ccc2c(c1O)C13CCN(C)C(C2)C12C=CC(=O)C3ON2c1ccc(F)cc1 (centres undefined)
Mus musculus [1]
  ED50: > 40 mg/kg
Mus musculus [2]
  ED50: 2.53 mg/kg
Mus musculus [3]
  Analgesia: 90%

## C=CCN1CC[C@]23c4c5ccc(O)c4O[C@H]2C(=O)CC[C@@]3(O)[C@H]1C5 [NALOXONE]
Mus musculus [4]
  ED50: inactive
Mus musculus [3]
  Analgesia: 32%

## COc1ccc2c3c1OC1C(=O)C=CC4(NO)C(C2)N(C)CCC314 (centres undefined)
Mus musculus [1]
  ED50: > 20 mg/kg
Mus musculus [2]
  ED50: 5 mg/kg
Mus musculus [3]
  Analgesia: 10% and 20%

## CN1CC[C@]23c4c5ccc(O)c4O[C@H]2[C@@H](O)C=C[C@H]3[C@H]1C5 [MORPHINE]
Mus musculus [5]
  ED50: inactive
Mus musculus [2]
  ED50: 0.26 mg/kg
Mus musculus [3]
  Analgesia: 80%

## COc1ccc2c(c1O)C13CCN(CC4CC4)C(C2)C12C=CC(=O)C3ON2c1ccc(F)cc1 (centres undefined)
Mus musculus [1]
  ED50: > 40 mg/kg
Mus musculus [2]
  ED50: ~31 mg/kg
Mus musculus [3]
  Analgesia: 20%
